Assay results collected from several papers.
STK16: Serine/threonine-protein kinase 16 (STK16, Homo sapiens, UniProt O75716)
PIK3C2B: Phosphatidylinositol 4-phosphate 3-kinase C2 domain-containing subunit beta (PIK3C2B, Homo sapiens, UniProt O00750)
Nectin-4: Nectin-4 (Homo sapiens, UniProt Q96NY8)
UCK1: UCK1 (Homo sapiens, UniProt Q9HA47)

CCCN1CCN(c2ccc(-c3cncc(Cl)c3N3CCC4(CCNC4=O)CC3)cc2)CC1
Kd (STK16; cell-free assay; lysate): 19400 nM

Cc1cc(Nc2cc3ncccc3c(N[C@@H]3C[C@H]4CC[C@@H](C3)N4CCC#N)n2)n[nH]1
Kd (STK16; binding; competition with immobilised ligand): 110 nM

Cc1cc2nc3c(=O)[nH]c(=O)nc-3n(C[C@H](O)[C@H](O)[C@H](O)COP(=O)(O)OP(=O)(O)OC[C@H]3O[C@@H](n4cnc5c(N)ncnc54)[C@H](O)[C@@H]3O)c2cc1C
Kd (Heterogeneous nuclear ribonucleoprotein U-like protein 1 (HNRNPUL1, Homo sapiens, UniProt Q9BUJ2); binding; lysate): 11 nM

Cc1cnc(-c2ccc(-c3ccc(NC(=O)Nc4c(F)cc(F)cc4F)cc3F)c3c2C(=O)NC3)[nH]1
Kd (Aurora kinase B (AURKB, Homo sapiens, UniProt Q96GD4); binding; competition with immobilised ligand): 3.1 nM

Nc1ncnc2c1ncn2[C@@H]1O[C@H](COP(=O)(O)O)[C@@H](O)[C@H]1O
Kd (Adenylosuccinate lyase (ADSL, Homo sapiens, UniProt P30566); binding; ITC): 54000 nM

CC(=O)N[C@H](C(=O)N[C@H](C(=O)N[C@@H](Cc1ccccc1)C(=O)N[C@H](C(=O)N[C@@H](CO)C(=O)N[C@@H](Cc1c[nH]c2ccccc12)C(=O)N[C@@H](CCC(=O)O)C(=O)N[C@@H](CCC(=O)O)C(=O)N[C@@H](Cc1ccc(O)cc1)C(=O)N[C@@H](CC(C)C)C(=O)N[C@@H](CC(=O)O)C(=O)N[C@@H](Cc1c[nH]c2ccccc12)C(=O)N[C@H](C(N)=O)C(C)C)[C@@H](C)O)C(C)C)[C@@H](C)O
Kd (Proprotein convertase subtilisin/kexin type 9 (PCSK9, Homo sapiens, UniProt Q8NBP7); binding; SPR): 667 nM

O=C(CCCCCCC(=O)Nc1ccc([C@H]2O[C@@H](CSc3nc(-c4ccccc4)c(-c4ccccc4)o3)C[C@@H](c3ccc(CO)cc3)O2)cc1)NO
Kd (Histone deacetylase 2 (HDAC2, Homo sapiens, UniProt Q92769); cell-free assay): > 30200 nM

CC#CC(=O)N1CC[C@@H](n2cc(-c3ccc(Oc4c(F)cccc4F)cc3)c3c(N)n[nH]c(=O)c32)C1
Kd (Tyrosine-protein kinase TXK (TXK, Homo sapiens, UniProt P42681); binding; competition with immobilised ligand): 136 nM

CCC(=O)N1CCC(C(=O)NCC(=O)N2CCN(c3nc(-c4cnc(N)nc4C(F)F)nc(N4CCOCC4)n3)CC2)CC1
Kd (PIK3C2B; binding; competition with immobilised ligand): 85 nM

CC(=O)N[C@H](C(=O)N1C[C@H](O)C[C@H]1C(=O)NCc1ccc(-c2scnc2C)cc1)C(C)(C)SCCCCCCNC(=O)C[C@@H]1N=C(c2ccc(Cl)cc2)c2c(sc(C)c2C)-n2c(C)nnc21
Kd (Bromodomain-containing protein 3, BD1 (BRD3, Homo sapiens, UniProt Q15059); binding; ITC): 35 nM

CCCC[C@@H]1NC(=O)[C@H](Cc2ccc(O)cc2)NC(=O)[C@@H]2CCCN2C(=O)[C@H](CC(=O)O)NC(=O)[C@H](C)NC(=O)[C@H](Cc2ccccc2)NC(=O)[C@@H]2CSCCC(=O)N3CN(CN(C3)C(=O)CCSC[C@@H](C(=O)N[C@@H](C)C(N)=O)NC1=O)C(=O)CCSC[C@H](NC(C)=O)C(=O)N[C@@H](CC(C)(C)C)C(=O)N1CCC[C@H]1C(=O)N[C@@H](CCC(=O)O)C(=O)N[C@H](CCCCNC(=O)CCc1cn(CCOCCOCCOCCOCCOCCC(=O)N[C@H]3CSCCC(=O)N4CN5CN(C4)C(=O)CCSC[C@H](NC(=O)[C@@H](CC(=O)O)NC(=O)[C@H](Cc4cccc6ccccc46)NC(=O)[C@@H]4CCCN4C3=O)C(=O)N[C@@H](CCSC)C(=O)N[C@@H](CCCCNC(=N)N)C(=O)N[C@@H](CC(=O)O)C(=O)N[C@@H](Cc3c[nH]c4ccccc34)C(=O)N[C@@H](CO)C(=O)N[C@@H]([C@@H](C)O)C(=O)N3CCC[C@H]3C(=O)N3C[C@H](O)C[C@H]3C(=O)N[C@@H](Cc3c[nH]c4ccccc34)C(=O)N[C@H](C(N)=O)CSCCC5=O)nn1)C(=O)N1CCC[C@H]1C(=O)N[C@@H](Cc1ccc(O)cc1)C(=O)N2
Kd (Nectin-4; binding; SPR): 1.8 nM

[N-]=[N+]=N[C@@H]1[C@H](O)[C@@H](CO)O[C@H]1n1ccc(=O)[nH]c1=O
Kd (UCK1; binding; fluorescence): 181 nM

C=CC(=O)N1CCC(C(=O)N(C)CC(=O)N2CCN(c3nc(-c4cnc(N)nc4C(F)F)nc(N4CCOCC4)n3)CC2)CC1
Kd (PIK3C2B; binding; competition with immobilised ligand): 155 nM

NC(=O)C1=CN([C@@H]2O[C@H](COP(=O)(O)OP(=O)(O)OC[C@H]3O[C@@H](n4cnc5c(N)ncnc54)[C@H](OP(=O)(O)O)[C@@H]3O)[C@@H](O)[C@H]2O)C=CC1
Kd (ZMO1885 (Zymomonas mobilis, UniProt Q5NLA1, D294W/Y343W); binding): 53000 nM

CCCC[C@@H]1NC(=O)[C@H](Cc2ccc(O)cc2)NC(=O)[C@@H]2CCCN2C(=O)[C@H](CCC(=O)O)NC(=O)[C@H](C)NC(=O)[C@H](Cc2ccccc2)NC(=O)[C@@H]2CSCCC(=O)N3CN(CN(C3)C(=O)CCSC[C@H](NC(C)=O)C(=O)N[C@@H](CC(C)(C)C)C(=O)N3CCC[C@H]3C(=O)N[C@@H](CCC(=O)O)C(=O)N[C@H](CCCCNC(=O)CCc3cn(CCOCCOCCOCCN(CCOCCOCCOCCC(=O)N[C@H]4CSCCC(=O)N5CN6CN(C5)C(=O)CCSC[C@H](NC(=O)[C@@H](CC(=O)O)NC(=O)[C@H](Cc5cccc7ccccc57)NC(=O)[C@@H]5CCCN5C4=O)C(=O)N[C@@H](CCSC)C(=O)N[C@@H](CCCCNC(=N)N)C(=O)N[C@@H](CC(=O)O)C(=O)N[C@@H](Cc4c[nH]c5ccccc45)C(=O)N[C@@H](CO)C(=O)N[C@@H]([C@@H](C)O)C(=O)N4CCC[C@H]4C(=O)N4C[C@H](O)C[C@H]4C(=O)N[C@@H](Cc4c[nH]c5ccccc45)C(=O)N[C@H](C(N)=O)CSCCC6=O)CCOCCOCCOCCn4cc(CCC(=O)NCCCC[C@H]5NC(=O)[C@H](CCC(=O)O)NC(=O)[C@@H]6CCCN6C(=O)[C@H](CC(C)(C)C)NC(=O)[C@@H](NC(C)=O)CSCCC(=O)N6CN7CN(C6)C(=O)CCSC[C@H](NC(=O)[C@H](Cc6ccc(O)cc6)NC(=O)[C@@H]6CCCN6C5=O)C(=O)N[C@@H](Cc5ccccc5)C(=O)N[C@@H](C)C(=O)N[C@@H](CCC(=O)O)C(=O)N5CCC[C@H]5C(=O)N[C@@H](Cc5ccc(O)cc5)C(=O)N[C@@H](CCCC)C(=O)N[C@H](C(N)=O)CSCCC7=O)nn4)nn3)C(=O)N3CCC[C@H]3C(=O)N[C@@H](Cc3ccc(O)cc3)C(=O)N2)C(=O)CCSC[C@@H](C(N)=O)NC1=O
Kd (Nectin-4; binding; SPR): 2.7 nM

NC(=O)c1ncn([C@@H]2O[C@H](COP(=O)(O)O)[C@@H](O)[C@H]2O)c1N
Kd (Adenylosuccinate lyase (ADSL, Homo sapiens, UniProt P30566, R303C); binding; ITC): 122000 nM

[N-]=[N+]=N[C@@H]1[C@H](O)[C@@H](CO)O[C@H]1n1ccc(N)nc1=O
Kd (UCK1; binding; fluorescence): 65.7 nM
